Test results published in the M2OR odorant receptor database.
Substitutions are numbered along the chain they refer to.

Legend:
Conditions in all cases: stereoisomer not certain
O52J3 T77A V128I Q141L = tested on: O52J3 T77A V128I Q141L
Procedure, shortened: (§1)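 Whether a receptor–molecule pair is responsive (active) rests on the original authors' judgment that its measured signal was statistically different from baseline. Pairs without that judgment are non-responsive (inactive). Sources used varied assay methods, commonly transient luciferase assays in mammalian cell lines.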

O52K1 A119T A149T = tested on: T1, O52K1 A119T A149T
T1 sequence (whole entry): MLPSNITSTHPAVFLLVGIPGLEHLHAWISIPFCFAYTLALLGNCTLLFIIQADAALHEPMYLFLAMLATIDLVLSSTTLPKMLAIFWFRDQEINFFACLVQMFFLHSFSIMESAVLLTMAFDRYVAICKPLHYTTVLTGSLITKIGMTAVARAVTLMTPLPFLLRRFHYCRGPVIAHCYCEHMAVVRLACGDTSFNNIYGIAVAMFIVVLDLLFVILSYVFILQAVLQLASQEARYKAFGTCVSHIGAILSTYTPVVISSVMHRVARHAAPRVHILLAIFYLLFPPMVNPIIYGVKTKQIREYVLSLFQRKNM
Procedure, shortened: as §1

O52K1 Q52R = tested on: T2, O52K1 Q52R
T2 sequence (whole entry): T1 sequence (whole entry) with Q52R, T119A, T149A
Procedure, shortened: as §1

O52M1 S305R = tested on: T3, O52M1 S305R
T3 sequence (whole entry): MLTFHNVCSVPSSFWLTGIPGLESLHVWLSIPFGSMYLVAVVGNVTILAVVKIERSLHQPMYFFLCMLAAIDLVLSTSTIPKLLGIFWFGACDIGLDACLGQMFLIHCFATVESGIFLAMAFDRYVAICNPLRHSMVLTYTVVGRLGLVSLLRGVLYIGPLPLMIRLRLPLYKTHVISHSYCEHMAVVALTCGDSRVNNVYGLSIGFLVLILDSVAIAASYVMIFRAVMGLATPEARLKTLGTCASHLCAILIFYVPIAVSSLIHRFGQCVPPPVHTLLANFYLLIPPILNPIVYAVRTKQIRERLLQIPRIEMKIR
Procedure, shortened: as §1

O52N1 R167C F247I = tested on: T4, O52N1 R167C F247I
T4 sequence (whole entry): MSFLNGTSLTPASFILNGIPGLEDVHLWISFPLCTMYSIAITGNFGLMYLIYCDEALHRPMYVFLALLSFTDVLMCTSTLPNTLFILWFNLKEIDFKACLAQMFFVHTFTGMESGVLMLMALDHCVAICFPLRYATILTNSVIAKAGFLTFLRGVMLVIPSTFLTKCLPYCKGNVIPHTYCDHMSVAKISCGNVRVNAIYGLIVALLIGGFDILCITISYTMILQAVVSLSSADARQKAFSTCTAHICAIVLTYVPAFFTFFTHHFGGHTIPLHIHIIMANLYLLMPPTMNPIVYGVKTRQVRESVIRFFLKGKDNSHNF
Procedure, shortened: as §1

O52N2 S249A H264R = tested on: T5, O52N2 S249A H264R
T5 sequence (whole entry): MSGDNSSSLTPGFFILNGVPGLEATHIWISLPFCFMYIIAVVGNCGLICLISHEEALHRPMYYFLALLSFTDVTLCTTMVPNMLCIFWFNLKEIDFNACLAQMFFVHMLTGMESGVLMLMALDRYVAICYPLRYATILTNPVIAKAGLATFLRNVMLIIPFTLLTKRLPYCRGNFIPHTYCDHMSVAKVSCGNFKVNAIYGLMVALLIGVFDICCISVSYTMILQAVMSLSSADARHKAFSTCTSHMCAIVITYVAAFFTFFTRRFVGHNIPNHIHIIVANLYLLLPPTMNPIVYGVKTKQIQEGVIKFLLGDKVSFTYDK
Procedure, shortened: as §1

O52W1 H239R L254Q = tested on: T6, O52W1 H239R L254Q
T6 sequence (whole entry): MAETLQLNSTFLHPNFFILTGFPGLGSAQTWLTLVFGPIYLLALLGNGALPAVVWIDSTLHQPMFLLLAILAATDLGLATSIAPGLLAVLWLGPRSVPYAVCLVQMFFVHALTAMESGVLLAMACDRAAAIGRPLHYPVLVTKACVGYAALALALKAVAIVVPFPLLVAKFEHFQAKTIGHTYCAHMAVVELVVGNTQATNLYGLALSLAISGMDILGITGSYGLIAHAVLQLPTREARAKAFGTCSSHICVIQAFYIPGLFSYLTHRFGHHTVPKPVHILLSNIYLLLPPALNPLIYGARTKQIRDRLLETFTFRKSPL
Procedure, shortened: as §1

O56A3 = tested on: T7, O56A3
T7 sequence (whole entry): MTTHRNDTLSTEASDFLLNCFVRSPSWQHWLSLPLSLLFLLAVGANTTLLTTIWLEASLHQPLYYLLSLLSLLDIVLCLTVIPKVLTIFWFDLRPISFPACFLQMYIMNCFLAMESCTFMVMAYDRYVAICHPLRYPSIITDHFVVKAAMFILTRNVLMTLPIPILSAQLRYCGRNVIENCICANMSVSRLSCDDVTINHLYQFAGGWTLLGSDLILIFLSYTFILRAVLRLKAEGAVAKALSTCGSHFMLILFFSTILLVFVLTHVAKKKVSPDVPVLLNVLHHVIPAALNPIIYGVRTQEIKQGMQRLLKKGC
Procedure, shortened: as §1

O56A4 I247A = tested on: T8, O56A4 I247A
T8 sequence (whole entry): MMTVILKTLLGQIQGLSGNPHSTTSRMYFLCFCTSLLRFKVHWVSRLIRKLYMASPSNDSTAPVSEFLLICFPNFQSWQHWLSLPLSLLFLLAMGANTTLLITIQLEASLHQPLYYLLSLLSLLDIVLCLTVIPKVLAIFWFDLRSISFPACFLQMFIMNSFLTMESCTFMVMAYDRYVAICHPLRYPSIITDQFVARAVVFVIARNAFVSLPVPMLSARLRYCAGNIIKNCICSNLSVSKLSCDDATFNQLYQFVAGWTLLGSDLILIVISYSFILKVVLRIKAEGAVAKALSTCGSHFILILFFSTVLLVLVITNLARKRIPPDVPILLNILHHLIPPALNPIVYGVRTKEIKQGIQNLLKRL
Procedure, shortened: as §1

O52L1 = tested on: T9, O52L1
T9 sequence (whole entry): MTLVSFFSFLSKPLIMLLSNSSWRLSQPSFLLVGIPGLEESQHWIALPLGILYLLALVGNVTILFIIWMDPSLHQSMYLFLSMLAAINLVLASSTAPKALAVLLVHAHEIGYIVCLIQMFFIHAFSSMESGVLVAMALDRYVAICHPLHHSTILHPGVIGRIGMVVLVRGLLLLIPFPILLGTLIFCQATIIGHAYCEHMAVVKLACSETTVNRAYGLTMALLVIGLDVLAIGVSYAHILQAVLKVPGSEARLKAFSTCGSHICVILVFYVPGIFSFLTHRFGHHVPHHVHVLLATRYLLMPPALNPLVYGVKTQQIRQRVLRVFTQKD
Procedure, shortened: as §1

Measured: odorant receptor agonist call;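 further: active if original authors judged signal statistically different from baseline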

CCCCCCC=CCCC=O
not listed: O52L1
inactive: all other assays above

CCC1OC(=O)C(O)=C1C (centres undefined)
inactive: all assays above

Cc1cnc(C)c(C)n1
inactive: all assays above

CCC1OC(C)=C(O)C1=O (centres undefined)
inactive: all assays above

CC1=NC(C)C(C)S1 (centres undefined)
inactive: all assays above

CC1=C(O)C(=O)OC1C (centres undefined)
inactive: all assays above

CC1=C(O)C(=O)C(C)O1 (centres undefined)
inactive: all assays above

CCCC(S)CCOC(C)=O (centres undefined)
inactive: all assays above
